This note sets out measurements from ChEMBL document CHEMBL1137650, “An OXA-66/OXA-51-like carbapenemase and possibly an efflux pump are associated with resistance to imipenem in Acinetobacter baumannii” (2007).

≈ marks a conversion by molar mass, not a printed value.

The subject of one experiment is Acinetobacter baumannii. The experiment is described as follows: Antibacterial activity against imipenem-susceptible Acinetobacter baumannii ATCC 19606 by broth dilution method. The conditions noted are these: ATCC 19606 = CIP 70.34 = JCM 6841. The experiment is classed as functional.
Regarding `CO/N=C(\C(=O)N[C@@H]1C(=O)N2C(C(=O)O)=C(COC(C)=O)CS[C@H]12)c1csc(N)n1` [CEFOTAXIME], the lowest concentration to inhibit growth (MIC) was 16 µg/mL (≈ 35.1 µM).

For another experiment, the system named is Acinetobacter baumannii. Kind of experiment: Antibacterial activity against imipenem-susceptible Acinetobacter baumannii ab3 by broth dilution method. In kind it is functional.
Conditions: not given
A digest of the protocol: (§1)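 Clinical isolates were collected at three Taiwan hospitals (1993–2003) and grown in tryptic soy broth at 37°C for 18 h. MIC by broth dilution following CLSI recommendations.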
`CO/N=C(\C(=O)N[C@@H]1C(=O)N2C(C(=O)O)=C(COC(C)=O)CS[C@H]12)c1csc(N)n1` [CEFOTAXIME]: the MIC is > 256 µg/mL.

Another experiment relates to Acinetobacter baumannii. Kind of experiment: Antibacterial activity against imipenem-susceptible Acinetobacter baumannii ab4 by broth dilution method. The experiment is classed as functional.
Conditions: not given
The essentials: as §1
For `CO/N=C(\C(=O)N[C@@H]1C(=O)N2C(C(=O)O)=C(COC(C)=O)CS[C@H]12)c1csc(N)n1` [CEFOTAXIME], the MIC is > 256 µg/mL.

A further experiment relates to Acinetobacter baumannii. Kind of experiment: Antibacterial activity against imipenem-susceptible Acinetobacter baumannii ab8 by broth dilution method. In kind it is functional.
Conditions: not given
The essentials: as §1
For `CO/N=C(\C(=O)N[C@@H]1C(=O)N2C(C(=O)O)=C(COC(C)=O)CS[C@H]12)c1csc(N)n1` [CEFOTAXIME], the MIC is > 256 µg/mL.

A further experiment has as its system Acinetobacter baumannii. Kind of experiment: Antibacterial activity against imipenem-susceptible Acinetobacter baumannii ab12 by broth dilution method.
Conditions: not given
The experiment is classed as functional. The essentials: as §1
With `CO/N=C(\C(=O)N[C@@H]1C(=O)N2C(C(=O)O)=C(COC(C)=O)CS[C@H]12)c1csc(N)n1` [CEFOTAXIME], the MIC is > 256 µg/mL.

Another experiment deals with Acinetobacter baumannii. The experiment is described as follows: Antibacterial activity against imipenem-susceptible Acinetobacter baumannii ab20 by broth dilution method. In kind it is functional.
Conditions: not given
The essentials: as §1
For the compound `CO/N=C(\C(=O)N[C@@H]1C(=O)N2C(C(=O)O)=C(COC(C)=O)CS[C@H]12)c1csc(N)n1` [CEFOTAXIME], the MIC was > 256 µg/mL.

A further experiment deals with Acinetobacter baumannii. The experiment is described as follows: Antibacterial activity against imipenem-susceptible Acinetobacter baumannii ab1308 by broth dilution method. The experiment is classed as functional.
Conditions: not given
The essentials:
(§2)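 Clinical A. baumannii isolates collected at three Taiwanese hospitals, routinely grown in tryptic soy broth at 37°C for 18 h. MICs (μg ml⁻¹) were determined by broth dilution following CLSI recommendations, or by Etest strips following the manufacturer's instructions.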
With `CO/N=C(\C(=O)N[C@@H]1C(=O)N2C(C(=O)O)=C(COC(C)=O)CS[C@H]12)c1csc(N)n1` [CEFOTAXIME], the MIC is > 256 µg/mL.

In the next experiment the test system is Acinetobacter baumannii. Kind of experiment: Antibacterial activity against imipenem-susceptible Acinetobacter baumannii ab1254 by broth dilution method.
Conditions: not given
In kind it is functional. The essentials: as §1
Take `CO/N=C(\C(=O)N[C@@H]1C(=O)N2C(C(=O)O)=C(COC(C)=O)CS[C@H]12)c1csc(N)n1` [CEFOTAXIME]: the MIC is > 256 µg/mL.

A further experiment deals with Acinetobacter baumannii. The experiment is described as follows: Antibacterial activity against imipenem-susceptible Acinetobacter baumannii ab1316 by broth dilution method.
Conditions: not given
The experiment is classed as functional. The essentials: as §2
Regarding `CO/N=C(\C(=O)N[C@@H]1C(=O)N2C(C(=O)O)=C(COC(C)=O)CS[C@H]12)c1csc(N)n1` [CEFOTAXIME], the minimal inhibitory concentration (MIC) was > 256 µg/mL.

The subject of another experiment is Acinetobacter baumannii. The experiment is described as follows: Antibacterial activity against imipenem-intermediate Acinetobacter baumannii ab1297 by broth dilution method. The experiment is classed as functional.
Conditions: not given
The essentials:
as §2
`CO/N=C(\C(=O)N[C@@H]1C(=O)N2C(C(=O)O)=C(COC(C)=O)CS[C@H]12)c1csc(N)n1` [CEFOTAXIME]: the minimum inhibitory concentration (MIC) is > 256 µg/mL.

The test system of a further experiment is Acinetobacter baumannii. Kind of experiment: Antibacterial activity against imipenem-resistant Acinetobacter baumannii ab1265 by broth dilution method.
Conditions: not given
In kind it is functional. The essentials: as §1
Take `CO/N=C(\C(=O)N[C@@H]1C(=O)N2C(C(=O)O)=C(COC(C)=O)CS[C@H]12)c1csc(N)n1` [CEFOTAXIME]: the MIC is > 256 µg/mL.

A further experiment concerns Acinetobacter baumannii. The experiment is described as follows: Antibacterial activity against imipenem-resistant Acinetobacter baumannii ab1266 by broth dilution method. The experiment is classed as functional.
Conditions: not given
A digest of the protocol: as §1
On to `CO/N=C(\C(=O)N[C@@H]1C(=O)N2C(C(=O)O)=C(COC(C)=O)CS[C@H]12)c1csc(N)n1` [CEFOTAXIME], for which the minimal inhibitory concentration (MIC) was > 256 µg/mL.

A further experiment deals with Acinetobacter baumannii. Kind of experiment: Antibacterial activity against imipenem-resistant Acinetobacter baumannii abh9 by broth dilution method. The experiment is classed as functional.
Conditions: not given
A digest of the protocol: as §1
For `CO/N=C(\C(=O)N[C@@H]1C(=O)N2C(C(=O)O)=C(COC(C)=O)CS[C@H]12)c1csc(N)n1` [CEFOTAXIME], the minimum inhibitory concentration (MIC) was > 256 µg/mL.

The subject of the next experiment is Acinetobacter baumannii. Kind of experiment: Antibacterial activity against imipenem-resistant Acinetobacter baumannii abh11 by broth dilution method.
Conditions: not given
The experiment is classed as functional. The essentials:
as §1
Take `CO/N=C(\C(=O)N[C@@H]1C(=O)N2C(C(=O)O)=C(COC(C)=O)CS[C@H]12)c1csc(N)n1` [CEFOTAXIME]: the MIC was > 256 µg/mL.

Another experiment has as its system Acinetobacter baumannii. Kind of experiment: Antibacterial activity against imipenem-resistant Acinetobacter baumannii abh13 by broth dilution method. In kind it is functional.
Conditions: not given
A digest of the protocol: as §1
On to `CO/N=C(\C(=O)N[C@@H]1C(=O)N2C(C(=O)O)=C(COC(C)=O)CS[C@H]12)c1csc(N)n1` [CEFOTAXIME], for which the MIC is > 256 µg/mL.

A further experiment relates to Acinetobacter baumannii. Kind of experiment: Antibacterial activity against imipenem-resistant Acinetobacter baumannii abh14 by broth dilution method. In kind it is functional.
Conditions: not given
A digest of the protocol: as §1
Regarding `CO/N=C(\C(=O)N[C@@H]1C(=O)N2C(C(=O)O)=C(COC(C)=O)CS[C@H]12)c1csc(N)n1` [CEFOTAXIME], the MIC is > 256 µg/mL.

The subject of the next experiment is Acinetobacter baumannii. The experiment is described as follows: Antibacterial activity against imipenem-resistant Acinetobacter baumannii abh17 by broth dilution method. In kind it is functional.
Conditions: not given
A digest of the protocol: as §1
Regarding `CO/N=C(\C(=O)N[C@@H]1C(=O)N2C(C(=O)O)=C(COC(C)=O)CS[C@H]12)c1csc(N)n1` [CEFOTAXIME], the MIC was > 256 µg/mL.

The next experiment relates to Acinetobacter baumannii. Kind of experiment: Antibacterial activity against imipenem-resistant Acinetobacter baumannii abh18 by broth dilution method.
Conditions: not given
In kind it is functional. A digest of the protocol: as §1
On to `CO/N=C(\C(=O)N[C@@H]1C(=O)N2C(C(=O)O)=C(COC(C)=O)CS[C@H]12)c1csc(N)n1` [CEFOTAXIME], for which the minimum inhibitory concentration (MIC) is > 256 µg/mL.

In the next experiment the test system is Acinetobacter baumannii. Kind of experiment: Antibacterial activity against imipenem-resistant Acinetobacter baumannii abh20 by broth dilution method. The experiment is classed as functional.
Conditions: not given
The essentials: as §1
In the case of `CO/N=C(\C(=O)N[C@@H]1C(=O)N2C(C(=O)O)=C(COC(C)=O)CS[C@H]12)c1csc(N)n1` [CEFOTAXIME], the minimum inhibitory concentration (MIC) was > 256 µg/mL.

Another experiment has as its system Acinetobacter baumannii. Kind of experiment: Antibacterial activity against imipenem-resistant Acinetobacter baumannii abh26 by broth dilution method. The experiment is classed as functional.
Conditions: not given
A digest of the protocol:
as §1
Regarding `CO/N=C(\C(=O)N[C@@H]1C(=O)N2C(C(=O)O)=C(COC(C)=O)CS[C@H]12)c1csc(N)n1` [CEFOTAXIME], the MIC is > 256 µg/mL.

The subject of another experiment is Acinetobacter baumannii. The experiment is described as follows: Antibacterial activity against imipenem-resistant Acinetobacter baumannii abh29 by broth dilution method.
Conditions: not given
The experiment is classed as functional. A digest of the protocol:
as §1
Regarding `CO/N=C(\C(=O)N[C@@H]1C(=O)N2C(C(=O)O)=C(COC(C)=O)CS[C@H]12)c1csc(N)n1` [CEFOTAXIME], the MIC is > 256 µg/mL.

The subject of the next experiment is Acinetobacter baumannii. Kind of experiment: Antibacterial activity against imipenem-resistant Acinetobacter baumannii abh36 by broth dilution method. The experiment is classed as functional.
Conditions: not given
A digest of the protocol: as §1
On to `CO/N=C(\C(=O)N[C@@H]1C(=O)N2C(C(=O)O)=C(COC(C)=O)CS[C@H]12)c1csc(N)n1` [CEFOTAXIME], for which the MIC was > 256 µg/mL.

Another experiment deals with Acinetobacter baumannii. Kind of experiment: Antibacterial activity against imipenem-resistant Acinetobacter baumannii abh37 by broth dilution method. In kind it is functional.
Conditions: not given
The essentials: as §1
Take `CO/N=C(\C(=O)N[C@@H]1C(=O)N2C(C(=O)O)=C(COC(C)=O)CS[C@H]12)c1csc(N)n1` [CEFOTAXIME]: the MIC is > 256 µg/mL.

The subject of the next experiment is Acinetobacter baumannii. Kind of experiment: Antibacterial activity against imipenem-resistant Acinetobacter baumannii abh39 by broth dilution method.
Conditions: not given
In kind it is functional. A digest of the protocol:
as §1
In the case of `CO/N=C(\C(=O)N[C@@H]1C(=O)N2C(C(=O)O)=C(COC(C)=O)CS[C@H]12)c1csc(N)n1` [CEFOTAXIME], the MIC was > 256 µg/mL.
